Structures are written as SMILES. Converted amounts (≈) assume the structure as drawn. A value given as a limit tells only on which side of the number the result lay.

The record followed here is ChEMBL document CHEMBL1777679, “Discovery and optimization of pyrazoline compounds as B-Raf inhibitors” (Bioorg Med Chem Lett, 2010).

The target of series [1] is T1, Serine/threonine-protein kinase B-raf (Homo sapiens, UniProt P15056, V600E). The experiment in a line: Inhibition of B-Raf V600E mutant-mediated pERK phosphorylation in human A375 cells after 3 hrs by whole cell ELISA assay. It is filed as cell-based, A-375. An outline of the steps:
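A375 human melanoma cells (B-Raf V600E) were seeded overnight and exposed to inhibitor for 3 h. Cells were then fixed, permeabilized and blocked overnight. Detection used anti-phospho-ERK antibody for 1 h, then an HRP conjugate, with tetramethylbenzidine read at OD 650 nm.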
On the technique in general: An ELISA detects its analyte on a solid surface through an enzyme-linked reagent.

For series [2], the target named is T1, Serine/threonine-protein kinase B-raf. The series can be described thus: Inhibition of B-Raf V600E mutant after 2 hrs. Conditions: in the assay text read “after 3 hrs” for “after 2 hrs”. An outline of the steps:
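Raf kinase activity measured with a biotinylated peptide substrate at 30 °C for 3 h. After the stop step, the mixture was incubated 2 h on a streptavidin-coated flashplate and counts were read by scintillation.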

The nature of series [3]: AUC in Sprague-Dawley rat at 0.5 to 1 mg/kg, iv and 10 mg/kg, po. It is filed as ADME, organism-based. To be noted: plasma. An outline of the steps:
(§1)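 Male SD rats dosed intravenously at 0.5 mg/kg or 1 mg/kg, or orally at 10 mg/kg. Plasma exposure, clearance and oral bioavailability derived from plasma levels.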

Series [4] in a line: Bioavailability in Sprague-Dawley rat at 0.5 to 1 mg/kg, iv and 10 mg/kg, po. It is filed as ADME, organism-based. To be noted: in vivo. Summed up: as §1
Series [5] in a line: Clearance in Sprague-Dawley rat at 0.5 to 1 mg/kg, iv and 10 mg/kg, po. It is filed as ADME, organism-based. Conditions: in vivo. An outline of the steps:
as §1

The target in series [6] is T1, Serine/threonine-protein kinase B-raf. The experiment in a line: Inhibition of B-Raf V600E mutant after 3 hrs.
For series [7] the target is unchanged. The experiment in a line: Inhibition of B-Raf V600E mutant. An outline of the steps: (§2)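 Raf kinase reaction with biotinylated peptide substrate run 3 h at 30 °C. After a stop step, the mixture is held 2 h on streptavidin-coated flashplates to capture the substrate, and the plates are read by scintillation counting.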
Series [8] deals with RAF proto-oncogene serine/threonine-protein kinase (Homo sapiens, UniProt P04049). The series can be described thus: Inhibition of C-Raf.
For series [9], the target named is Serine/threonine-protein kinase B-raf (Homo sapiens, UniProt P15056). The series can be described thus: Inhibition of B-Raf. An outline of the steps: as §2
A short description of series [10]: Aqueous solubility of the compound in 50 mM of potassium phosphate buffer at pH 6.8 by turbidimetric method. It is filed as physicochemical. An outline of the steps: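 Turbidimetric kinetic solubility in 50 mM potassium phosphate buffer, pH 6.8.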

T1 sequence (P15056 2-766 V600E limits assumed): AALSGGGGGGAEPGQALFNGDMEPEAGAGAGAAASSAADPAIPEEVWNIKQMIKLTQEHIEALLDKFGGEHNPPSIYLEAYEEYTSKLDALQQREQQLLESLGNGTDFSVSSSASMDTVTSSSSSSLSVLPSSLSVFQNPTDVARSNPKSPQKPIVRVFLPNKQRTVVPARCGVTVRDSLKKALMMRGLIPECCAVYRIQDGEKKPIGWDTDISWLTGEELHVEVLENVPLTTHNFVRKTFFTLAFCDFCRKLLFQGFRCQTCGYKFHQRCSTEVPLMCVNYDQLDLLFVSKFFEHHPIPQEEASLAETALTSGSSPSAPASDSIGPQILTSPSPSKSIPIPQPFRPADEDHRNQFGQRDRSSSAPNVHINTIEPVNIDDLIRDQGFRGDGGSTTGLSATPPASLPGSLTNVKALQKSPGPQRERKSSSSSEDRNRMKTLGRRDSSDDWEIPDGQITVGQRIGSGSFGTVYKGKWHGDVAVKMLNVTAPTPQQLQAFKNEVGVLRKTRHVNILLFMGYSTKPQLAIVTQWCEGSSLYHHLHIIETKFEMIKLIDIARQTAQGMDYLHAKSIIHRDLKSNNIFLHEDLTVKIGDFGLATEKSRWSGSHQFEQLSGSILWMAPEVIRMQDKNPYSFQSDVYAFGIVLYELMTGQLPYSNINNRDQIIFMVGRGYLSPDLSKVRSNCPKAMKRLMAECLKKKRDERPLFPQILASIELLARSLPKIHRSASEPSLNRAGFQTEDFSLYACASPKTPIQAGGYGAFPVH
Chain of RAF proto-oncogene serine/threonine-protein kinase (P04049 whole entry): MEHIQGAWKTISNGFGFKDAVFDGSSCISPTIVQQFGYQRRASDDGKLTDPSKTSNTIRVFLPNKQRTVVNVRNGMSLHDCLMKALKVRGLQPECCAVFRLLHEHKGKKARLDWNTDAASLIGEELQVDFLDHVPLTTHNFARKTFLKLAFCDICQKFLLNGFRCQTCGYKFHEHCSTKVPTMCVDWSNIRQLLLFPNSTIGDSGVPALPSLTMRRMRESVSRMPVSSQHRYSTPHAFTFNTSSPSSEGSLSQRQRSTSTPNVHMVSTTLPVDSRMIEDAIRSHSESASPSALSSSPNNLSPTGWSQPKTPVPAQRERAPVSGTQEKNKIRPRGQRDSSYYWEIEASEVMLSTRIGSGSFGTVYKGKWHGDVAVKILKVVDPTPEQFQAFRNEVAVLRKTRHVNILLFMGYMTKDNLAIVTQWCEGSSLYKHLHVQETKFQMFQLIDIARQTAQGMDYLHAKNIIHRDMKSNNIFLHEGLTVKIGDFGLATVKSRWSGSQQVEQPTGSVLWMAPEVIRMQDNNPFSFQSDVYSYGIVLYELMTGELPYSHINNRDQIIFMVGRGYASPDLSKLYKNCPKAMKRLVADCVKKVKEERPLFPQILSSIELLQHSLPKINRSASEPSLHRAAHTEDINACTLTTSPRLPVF
Chain of Serine/threonine-protein kinase B-raf (Homo sapiens, UniProt P15056) (P15056 whole entry): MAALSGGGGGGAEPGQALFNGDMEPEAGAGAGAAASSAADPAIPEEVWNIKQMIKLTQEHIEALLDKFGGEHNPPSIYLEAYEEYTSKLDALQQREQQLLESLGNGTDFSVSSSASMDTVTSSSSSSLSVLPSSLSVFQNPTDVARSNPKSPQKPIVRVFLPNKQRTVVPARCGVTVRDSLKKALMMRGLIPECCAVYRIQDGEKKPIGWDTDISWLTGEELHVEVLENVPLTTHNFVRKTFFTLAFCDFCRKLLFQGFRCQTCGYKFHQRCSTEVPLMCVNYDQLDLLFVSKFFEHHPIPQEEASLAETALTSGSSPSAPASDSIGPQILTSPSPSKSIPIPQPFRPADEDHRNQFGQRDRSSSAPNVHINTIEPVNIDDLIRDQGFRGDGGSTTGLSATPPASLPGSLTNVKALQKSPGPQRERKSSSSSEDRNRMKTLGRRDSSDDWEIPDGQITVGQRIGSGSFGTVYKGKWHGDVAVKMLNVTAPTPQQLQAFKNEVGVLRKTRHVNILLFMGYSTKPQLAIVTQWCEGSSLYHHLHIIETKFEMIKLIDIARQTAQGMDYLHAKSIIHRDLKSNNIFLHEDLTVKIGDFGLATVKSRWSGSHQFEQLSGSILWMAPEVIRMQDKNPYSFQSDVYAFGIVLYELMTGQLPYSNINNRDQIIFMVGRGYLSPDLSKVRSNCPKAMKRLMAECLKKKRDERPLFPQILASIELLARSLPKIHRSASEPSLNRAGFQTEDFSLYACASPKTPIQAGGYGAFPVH

A word on the IC50: it is the concentration that gives 50% inhibition. Consider `Cn1cc(-c2ccc(C(=O)N3N=C(c4cccnc4)CC3c3ccccc3O)s2)cn1` (racemic), for which the IC50 is 89 nM in series [1] and 9 nM in series [2].

The AUC is the area under the concentration-time curve, a measure of exposure. For orientation: bioavailability means dose-corrected exposure relative to a reference, in per cent. `NCc1ccccc1-c1ccc(C(=O)N2N=C(c3cccnc3)CC2c2c(O)cccc2F)s1` (racemic) displayed an AUC in series [3] of 11 µM·h. Further, the bioavailability in series [4] came out at 85%. In addition, the IC50 in series [1] was 85 nM; in [2] it was 7 nM. Further, the clearance in [5] is 26.7 mL/min/kg.

For `Nc1cncc(C2=NN(C(=O)c3ccc(-c4ccccn4)s3)C(c3c(O)cccc3F)C2)c1` (racemic), the concentration for half-maximal inhibition (IC50) came out at 18 nM in [1] and 3 nM in series [2].

On to `O=C(c1ccc(-c2ccc(CO)cc2)s1)N1N=C(c2cccnc2)CC1c1ccccc1O` (racemic), for which the IC50 was determined as 140 nM in [1] and 5 nM in series [2].

`O=C(c1ccc(-c2ccccn2)s1)N1N=C(c2cccnc2)CC1c1ccccc1O` (single isomer, unassigned; enantiomer 2) returned an IC50 in series [1] of 14000 nM.

On to `NCc1ccc(-c2ccc(C(=O)N3N=C(c4cccnc4)CC3c3c(O)cccc3F)s2)cc1` (racemic), for which the values for the IC50 in series [1] and in [2] were 37 nM and 3 nM, respectively.

As to `O=C(c1ccc(-c2ccc3c(c2)CNCC3)s1)N1N=C(c2cccnc2)CC1c1ccccc1O` (racemic), the IC50 was 25 nM in [1] and 4 nM in series [2].

Take `O=C(c1ccc(-c2ccc3c(c2)CNC3)s1)N1N=C(c2cccnc2)CC1c1ccccc1O` (racemic): the AUC in series [3] amounted to 0.89 µM·h. Moreover, the bioavailability in series [4] worked out at 14%. Besides, the IC50 is 19 nM in series [1] and 4 nM in series [2]. In addition, the clearance in series [5] was 58.3 mL/min/kg.

As to `NCc1cccc(-c2ccc(C(=O)N3N=C(c4cccnc4)CC3c3ccccc3O)s2)c1` (racemic), the IC50 amounted to 390 nM in series [1] and 6 nM in series [2].

For `O=C(c1ccc(-c2ccccn2)s1)N1N=C(c2cccnc2)CC1c1ccccc1` (racemic), 799 nM corresponded to half-maximal inhibition in series [2] (IC50).

Consider `O=C(c1ccc(-c2ccccn2)s1)N1N=C(c2cccnc2)CC1c1cc(F)ccc1O` (racemic), for which the 50% inhibitory concentration (IC50) in series [1] was determined as 680 nM; in series [2], 7 nM.

`NCc1ccccc1-c1ccc(C(=O)N2N=C(c3cccnc3)CC2c2ccccc2O)s1` (racemic) displayed an AUC in series [3] of 4.9 µM·h. This molecule had a bioavailability in series [4] of 76%. The IC50 in series [1] stood at 270 nM; in [2], 10 nM. In addition, the clearance in [5] is 65 mL/min/kg.

Molecule `O=C(c1ccc(-c2cccc3c2CCNC3)s1)N1N=C(c2cccnc2)CC1c1c(O)cccc1F` (racemic) displayed an AUC in series [3] of 26 µM·h. The molecule also came in with a bioavailability in series [4] of 89%. Besides, in [1], the midpoint of inhibition, the IC50, lay at 180 nM. The molecule further gave a clearance in series [5] of 11.7 mL/min/kg.

`O=C(c1ccc(-c2ccc3c(c2)CCNC3)s1)N1N=C(c2cccnc2)CC1c1c(O)cccc1F` (racemic): the IC50 in [1] was determined as 34 nM; in series [2], 3 nM.

On to `NCc1ccccc1-c1ccc(C(=O)N2N=C(c3cncc(N)c3)CC2c2c(O)cccc2F)s1` (racemic), for which the figures for the IC50 in series [1] and in series [2] were 56 nM and 4 nM, respectively.

On to `O=C(c1ccc(-c2ccccn2)s1)N1N=C(c2cncc(CO)c2)CC1c1ccccc1O` (racemic), for which the IC50 in series [1] was found to be 39 nM; in series [2], 3 nM.

`O=C(c1ccc(-c2cccc(CN3CCCC3)c2)s1)N1N=C(c2cccnc2)CC1c1c(O)cccc1F` (racemic): the IC50 in series [1] was found to be 41 nM; in series [2], 8 nM.

Consider `NCc1ccccc1-c1ccc(C(=O)N2N=C(c3cncc(F)c3)CC2c2ccccc2O)s1` (racemic), for which the figures for the IC50 in [1] and in series [6] were 180 nM and 21 nM, respectively.

In the case of `NCc1ccccc1-c1ccc(C(=O)N2N=C(c3cncc(N)c3)CC2c2ccccc2O)s1` (racemic), the IC50 is 64 nM in [1] and 7 nM in series [2].

As to `O=C(c1ccc(-c2ccc3c(c2)CNC3)s1)N1N=C(c2cncc(CO)c2)CC1c1c(O)cccc1F` (racemic), the values for the IC50 in [1] and in series [2] were 120 nM and 3 nM, respectively.

With `O=C(c1ccc(-c2ccccn2)s1)N1N=C(c2cccnc2)CC1c1c(O)cccc1F` (racemic), the values for the IC50 in series [1] and in series [2] were 80 nM and 5 nM, respectively.

For the molecule `CC(=O)Nc1cncc(C2=NN(C(=O)c3ccc(-c4ccccn4)s3)C(c3ccccc3O)C2)c1` (racemic), the figures for the IC50 in series [1] and in series [2] were 63 nM and 3 nM, respectively.

As to `O=C(c1ccc(-c2ccccn2)s1)N1N=C(c2cccnc2)CC1c1cccc(F)c1O` (racemic), the IC50 in [1] was found to be 1400 nM; in series [2], 13 nM.

As to `O=C(c1ccc(-c2ccc3c(c2)CNCC3)s1)N1N=C(c2cccnc2)CC1c1c(O)cccc1F` (racemic), the IC50 came to 21 nM in series [1] and 3 nM in [2].

On to `Nc1cncc(C2=NN(C(=O)c3ccc(-c4ccccn4)s3)C(c3ccccc3O)C2)c1` (racemic), for which the IC50 in [1] turned out to be 31 nM; in series [2], 3 nM.

Take `O=C(c1ccco1)N1N=C(c2cccnc2)CC1c1ccccc1O` (racemic): the IC50 amounted to 1800 nM in [1] and 200 nM in [6].

On to `Cc1nc(-c2ccc(C(=O)N3N=C(c4cccnc4)CC3c3ccccc3O)s2)cs1` (racemic), for which the IC50 in series [1] is 210 nM; in [2], 7 nM.

Turning to `Cn1cc(-c2ccc(C(=O)N3N=C(c4cccnc4)CC3c3c(O)cccc3F)s2)cn1` (racemic), the IC50 in series [1] was 55 nM; in series [2], 3 nM.

For `O=C(c1ccc(-c2ccc3c(c2)CCNC3)s1)N1N=C(c2cccnc2)CC1c1ccccc1O` (racemic), the half-maximal inhibitory concentration (IC50) is 21 nM in series [1] and 5 nM in series [2].

In [3], `O=C(c1ccc(-c2ccc3c(c2)CNC3)s1)N1N=C(c2cccnc2)CC1c1c(O)cccc1F` (racemic) had an AUC of 8.4 µM·h. In addition, in series [4], the bioavailability was 37%. Also, the figures for the IC50 in series [1] and in [6] were 60 nM and 2 nM, respectively. This molecule also had a clearance in [5] of 15 mL/min/kg.

With `O=C(c1ccc(-c2ccccn2)s1)N1N=C(c2cccnc2)CC1c1ccc(F)cc1O` (racemic), the IC50 in series [1] was 1400 nM; in [2], 11 nM.

As to `O=C(c1ccc(-c2ccccn2)s1)N1N=C(c2cccnc2)CC1c1ccccc1O` (single isomer, unassigned; enantiomer 1), inhibition in series [1] was half-maximal at 280 nM (IC50).

Regarding `O=C(c1ccc(-c2cccc(CN3CCCC3)c2)s1)N1N=C(c2cccnc2)CC1c1ccccc1O` (racemic), the IC50 in series [1] is 110 nM; in series [2] it was 6 nM.

Take `Cc1ccccc1-c1ccc(C(=O)N2N=C(c3cccnc3)CC2c2ccccc2O)s1` (racemic): the IC50 in series [1] is 1500 nM; in series [2], 79 nM.

One may read the kinetic solubility as the concentration staying in solution when a stock, usually in DMSO, is diluted into the medium. For the molecule `O=C(c1ccc(-c2ccccn2)s1)N1N=C(c2cccnc2)CC1c1ccccc1O` (racemic), the IC50 in [1] turned out to be 180 nM; in series [7], 23 nM; in series [8] it was 27 nM; in [9], 17 nM; in series [6] it was 23 nM. Also, the kinetic solubility in series [10] is 5.8 µg/mL (≈ 13.6 µM).

Consider `NCc1ccc(-c2ccc(C(=O)N3N=C(c4cccnc4)CC3c3ccccc3O)s2)cc1` (racemic), for which the values for the IC50 in [1] and in series [2] were 82 nM and 5 nM, respectively.

Consider `O=C(c1ccc(-c2ccccn2)s1)N1N=C(c2cccnc2)CC1c1cccc(O)c1` (racemic), for which the IC50 was above 25000 nM in series [1] and 670 nM in [2].
